Experimental data published in ChEMBL document CHEMBL1212917, “Substituted E-3-(3-indolylmethylene)-1,3-dihydroindol-2-ones with antitumor activity. In depth study of the effect on growth of breast cancer cells” (2010).
Active and inactive are the calls of the source. No cut-off for these calls is given here.

Tests used:
[1] = Growth inhibition of human renal cancer cells after 48 hrs; format: functional; conditions: Cancer cell lines; for CC50: read-out: LC50 (the source's name)
MCF7 [2] = experiment: Antiproliferative activity against human MCF7 cells assessed as increase in tumor suppressor p53 expression at 5 uM after 20 hrs by Western blotting; format: functional
Procedure, shortened: (§1)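 MCF-7 cells in RPMI 1640 with 10% FBS and 2 mM L-glutamine at 37°C, 5% CO2, plated at 2×10^4 cells/cm2. Compound added 24 h later to 5 μM (DMSO vehicle in controls) for 20 h. Lysed in HEPES pH 7.5 buffer with DTT, EDTA, CHAPS, Triton X-100 and protease inhibitors, then freeze-thawed twice. SDS-PAGE at 80 μg protein/lane and immunoblotting for total and phospho ERK1/2 and Akt, p53 and p21, with β-actin. Densitometry used for quantitation.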

[3] = Growth inhibition of human Ovarian cancer cells after 48 hrs; format: functional; conditions: Cancer cell lines; for CC50: read-out: LC50 (the source's name)
NSCLC = experiment: Growth inhibition of human NSCLC cells after 48 hrs; format: functional
[4] = Growth inhibition of human melanoma cells after 48 hrs; format: functional; conditions: Melanoma cell; for CC50: read-out: LC50 (the source's name)
[5] = Growth inhibition of human leukemia cells after 48 hrs; format: functional; conditions: Leukemia cell; for CC50: read-out: LC50 (the source's name)
[6] = Growth inhibition of human colon cancer cells after 48 hrs; format: functional; conditions: Cancer cell lines; for CC50: read-out: LC50 (the source's name)
[7] = Growth inhibition of human CNS cancer cells after 48 hrs; format: functional; conditions: Cancer cell lines; for CC50: read-out: LC50 (the source's name)
[8] = Growth inhibition of human prostate cancer cells after 48 hrs; format: functional; conditions: Cancer cell lines; for CC50: read-out: LC50 (the source's name)
[9] = Growth inhibition of human breast cancer cells after 48 hrs; format: functional; conditions: Cancer cell lines; for CC50: read-out: LC50 (the source's name)
[10] = target: RAC-alpha serine/threonine-protein kinase (Homo sapiens) (UniProt P31749); experiment: Inhibition of AKT phosphorylation in human MCF7 cells assessed as p-AKT level at 5 uM after 20 hrs by Western blotting; format: cell-based; procedure, shortened: as §1
Chain of RAC-alpha serine/threonine-protein kinase (Homo sapiens) (P31749 whole entry): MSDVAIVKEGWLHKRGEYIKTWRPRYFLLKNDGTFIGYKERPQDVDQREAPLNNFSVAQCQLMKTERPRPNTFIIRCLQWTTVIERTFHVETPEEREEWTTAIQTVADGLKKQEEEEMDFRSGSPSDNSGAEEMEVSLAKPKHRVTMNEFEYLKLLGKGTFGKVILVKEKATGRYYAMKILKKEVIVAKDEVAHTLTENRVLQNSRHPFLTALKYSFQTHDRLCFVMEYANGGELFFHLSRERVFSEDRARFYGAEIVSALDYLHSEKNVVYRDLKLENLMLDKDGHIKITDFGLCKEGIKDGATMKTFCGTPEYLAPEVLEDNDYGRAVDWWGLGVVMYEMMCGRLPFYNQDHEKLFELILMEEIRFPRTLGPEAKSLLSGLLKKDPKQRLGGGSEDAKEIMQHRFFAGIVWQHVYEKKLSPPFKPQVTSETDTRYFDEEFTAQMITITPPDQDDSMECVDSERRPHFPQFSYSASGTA

MCF7 [11] = experiment: Induction of apoptosis in human MCF7 cells assessed as Bax accumulation by immunofluorescence microscopy; format: functional, cell-based
Procedure, shortened: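 MCF-7 cells seeded on glass coverslips at 1×10^4 cells/cm2 and treated with 5 μM for 24 h. Fixed in 3% paraformaldehyde, washed in glycine and permeabilized in ice-cold 70% ethanol. Stained with mouse anti-Bax for 1 h at room temperature, then FITC anti-mouse IgG, with propidium iodide as nuclear counterstain. Imaged by confocal microscopy with excitation at 488 and 568 nm. Three experiments.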

MCF7 [12] = experiment: Growth inhibition of human MCF7 cells at 200 nM after 48 hrs by trypan blue exclusion cell counting
MCF7 [13] = experiment: Cell cycle arrest in human MCF7 cells assessed as accumulation at G2/M phase at 200 nM after 24 to 48 hrs; format: functional, cell-based
Procedure, shortened: (§2)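 MCF-7 cells plated at 2×10^4 cells/cm2 and exposed to 200 nM compound for 24 and 48 h; DMSO-treated controls. Cells detached with trypsin/EDTA and washed in PBS. Stained 30 min at room temperature in the dark with 50 μg/mL propidium iodide, 10 μg/mL RNase, 0.01% NP-40 and 0.1% sodium citrate. DNA content read by flow cytometry. Means ± s.e.m. of three determinations.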

MCF7 [14] = experiment: Antiproliferative activity against human MCF7 cells assessed as increase in tumor suppressor p21 expression at 5 uM after 20 hrs by Western blotting; format: functional; conditions: in the assay text read “24 hrs” for “20 hrs”
MCF7 [15] = experiment: Cell cycle arrest in human MCF7 cells assessed as accumulation at subG1 phase at 200 nM after 24 to 48 hrs; format: functional, cell-based; procedure, shortened: as §2

Row | Compound | GI50 [1] [µM] | CC50 [1] [µM] | GI50 [3] [µM] | CC50 [3] [µM] | GI50 (NSCLC) [µM] | LC50 (NSCLC) [µM] | GI50 [4] [µM] | CC50 [4] [µM] | GI50 [5] [µM] | CC50 [5] [µM] | GI50 [6] [µM] | CC50 [6] [µM] | GI50 [7] [µM] | CC50 [7] [µM] | GI50 [8] [µM] | CC50 [8] [µM] | GI50 [9] [µM] | CC50 [9] [µM] | TGI [8] [µM] | further results
1 | COc1cc2c(cc1C)N(C)C(=O)/C2=C/c1c(Cl)[nH]c2ccccc12 | 0.62 | 56.2 | 0.6 | 61.7 | 0.58 | 57.5 | 0.71 | 51.3 | 0.26 | 69.2 | 0.37 | 46.8 | 0.32 | 47.9 | 0.32 | 69.2 | 0.3 | 57.5 |  | Activity (MCF7 [2]): Active
2 | COc1cc2c(/C=C3/C(=O)Nc4cc(Cl)ccc43)c(Cl)n(C)c2cc1C | 0.04 | 70.8 | 0.03 | 52.5 | 0.07 | 93.3 | 0.02 | 50.1 | 0.02 | 39.8 | 0.02 | 25.1 | 0.02 | 23.4 | 0.02 | 21.4 | 0.05 | 72.4 | 3.02 | Activity [10]: Active; Activity (MCF7 [2]): Active; fold change (FC) (MCF7 [2]; in the assay text read “after 24 hrs” for “after 20 hrs”): 3; Activity (MCF7 [11]): Active; Activity (MCF7 [12]): Active; Activity (MCF7 [13]): Active; Activity (MCF7 [14]): 90%; Activity (MCF7 [15]): Active
3 | COc1cc2c(/C=C3/C(=O)N(C)c4ccccc43)c[nH]c2cc1C | 4.17 |  | 7.76 |  | 6.31 | 93.3 | 3.09 | 97.7 | 2 | 93.3 | 0.76 | 97.7 | 1.07 | 95.5 | 4.17 |  | 1.78 |  | 81.3 | TGI [1]: 60.3 µM; TGI [3]: 60.3 µM; TGI (NSCLC): 66.1 µM; TGI [4]: 74.1 µM; TGI [5]: 35.5 µM; TGI [6]: 60.3 µM; TGI [7]: 42.7 µM; TGI [9]: 55 µM
4 | COc1cc2c(cc1C)N(C)C(=O)/C2=C/c1c(Cl)n(C)c2cc(C)c(OC)cc12 | 15.8 | 77.6 | 18.6 | 89.1 | 19.5 | 93.3 | 16.2 |  | 6.92 |  | 20.4 | 97.7 | 10.5 | 61.7 | 35.5 |  | 6.76 | 83.2 |  | 
5 | COc1ccc2c(c1)/C(=C\c1c(Cl)[nH]c3ccc(N(C)C)cc13)C(=O)N2 | 3.02 | 52.5 | 3.39 | 50.1 | 3.02 | 58.9 | 3.55 | 44.7 | 1.62 | 72.4 | 1.55 | 30.2 | 2.09 | 32.4 | 2.88 | 50.1 | 1.15 | 55 |  | 
6 | COc1cc2c(/C=C3/C(=O)Nc4ccc(Br)cc43)c(Cl)[nH]c2cc1C | 2.45 | 37.1 | 2 | 38.9 | 3.02 | 53.7 | 2.14 | 41.7 | 1.62 | 37.1 | 1.95 | 23.4 | 1.58 | 35.5 | 2.24 | 30.9 | 2.14 | 50.1 |  | 
7 | O=C1Nc2cccc(Cl)c2/C1=C\c1c(Cl)[nH]c2c1ccc1ccccc12 | 8.91 | 56.2 | 2.51 | 57.5 | 9.55 | 72.4 | 4.57 | 46.8 | 5.5 | 75.9 | 4.9 | 47.9 | 3.63 | 53.7 | 10.2 | 63.1 | 5.01 | 67.6 | 31.6 | TGI [1]: 23.4 µM; TGI [3]: 13.2 µM; TGI (NSCLC): 28.2 µM; TGI [4]: 19.1 µM; TGI [5]: 25.7 µM; TGI [6]: 17.4 µM; TGI [7]: 17.8 µM; TGI [9]: 19.9 µM
8 | COc1cc2c(/C=C3/C(=O)N(C)c4ccccc43)c(Cl)n(C)c2cc1C | 0.33 | 79.4 | 0.38 | 95.5 | 0.58 |  | 0.34 | 69.2 | 0.25 | 46.8 | 0.2 | 72.4 | 0.2 | 74.1 | 0.39 | 66.1 | 0.28 | 95.5 |  | 
9 | COc1cc2c(/C=C3/C(=O)Nc4ccc(N(C)C)cc43)c(Cl)n(C)c2cc1C | 11.2 |  | 10.5 | 91.2 | 18.2 |  | 10.2 | 93.3 | 10 | 87.1 | 12.3 |  | 10.7 |  | 20.4 |  | 6.92 |  |  | 
